“Also recorded” adds a separate entry of the source. Where a SMILES comes first, the peptide text is derived from it. The star is where a group is joined. Bz = O=C(c1ccccc1)*; NHPh = c1ccc(N*)cc1
Columns and labels:
[1] = Microsomal stability assay, human liver microsomes; type: in vitro ADME; conditions: for half-life at 1 μmol/L: human, pH 7.4
[2] = Cytotoxicity assay; type: cell-based; conditions: human, TZM-GFP cells
How it was run: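 TZM-GFP cells were plated at 1 × 10^4 cells per well and exposed continuously to increasing concentrations of test compound for 72 h. Viable cells were counted by XTT. CC50 came from a log(inhibitor) vs normalized response, variable-slope fit for each independent assay, then averaged. Runs were in duplicate across at least two independent experiments; mean ± SD.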

[3] = Microsomal stability assay, mouse liver microsomes; type: in vitro ADME; conditions: for half-life at 1 μmol/L: mouse, pH 7.4
[4] = test system: HIV-1NL4-3; experiment: Anti-HIV-1 assay in TZM-GFP cells; type: cell-based; conditions: for Inhibition at 2 μmol/L: 2 μmol/L compound; for inhibition at 2 µM: Human immunodeficiency virus 1, read-out: Inhibition at 2 μmol/L; for inhibition at 20 µM: Human immunodeficiency virus 1, read-out: Inhibition at 20 μmol/L
How it was run: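 TZM-GFP cells seeded at 1 × 10^4 per well; after 24 h, medium replaced with test compound at 20 μmol/L, with actives retested at 2 μmol/L. HIV-1NL4-3 (HEK 293FT-transfection stock, MT2-propagated, PEG-concentrated) added at MOI 1 24 h later. After 48 h, GFP-positive cells counted by imaging; inhibition relative to DMSO controls. Duplicates, at least two independent experiments.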

| SMILES | CC50 at 72 h [2] | inhibition at 2 µM [4] | inhibition at 20 µM [4] | also measured |
| --- | --- | --- | --- | --- |
| CCN(C(=O)[C@H](Cc1ccccc1)NC(=O)CNC(=O)c1ccccc1)c1ccccc1 [Compound 26, (S)-N-(2-((1-(Ethyl(phenyl)amino)-1-oxo-3-phenylpropan-2-yl)amino)-2-oxoethyl)benzamide] | > 50 µM |  |  | half-life at 1 μmol/L [1]: 14 min; half-life at 1 μmol/L [3]: 2.4 min |
| CN(C(=O)[C@H](Cc1ccccc1)NC(=O)c1c[nH]c(=O)[nH]c1=O)c1ccccc1 [Compound 17, (S)-N-(1-(Methyl(phenyl)amino)-1-oxo-3-phenylpropan-2-yl)-2,4-dioxo-1,2,3,4-tetrahydropyrimidine-5-carboxamide] | > 50 µM |  |  | antiviral activity against HIV-1 (in words) ([4]; HIV-1 in TZM-GFP cells): lack of antiviral activity; also recorded: completely inactive |
| Cc1cn(CC(=O)N[C@@H](Cc2ccccc2)C(=O)N(C)c2cccc(Br)c2)c(=O)[nH]c1=O [Compound 14, (S)-N-(3-Bromophenyl)-N-methyl-2-(2-(5-methyl-2,4-dioxo-3,4-dihydropyrimidin-1(2H)-yl)acetamido)-3-phenylpropanamide] | > 50 µM | 22% | 100% | Inhibition at 2 μmol/L ([4]; HIV-1 in TZM-GFP cells): exhibited inhibition |
| Cc1cn(CC(=O)N[C@@H](Cc2ccccc2)C(=O)N(C)c2ccccc2)c(=O)[nH]c1=O [Compound 8, (S)-N-Methyl-2-(2-(5-methyl-2,4-dioxo-3,4-dihydropyrimidin-1(2H)-yl)acetamido)-N,3-diphenylpropanamide] | > 50 µM | 35% | 95% | Inhibition at 2 μmol/L ([4]; HIV-1 in TZM-GFP cells): exhibited inhibition |
| CN(C(=O)[C@H](Cc1ccccc1)NC(=O)CC1NC(=O)NC1=O)c1ccc(Cl)cc1 (stereo partly drawn) [Compound 4, (2S)-N-(4-Chlorophenyl)-2-(2-(2,5-dioxoimidazolidin-4-yl)acetamido)-N-methyl-3-phenylpropanamide] | > 50 µM | 17% | 96% | Inhibition at 2 μmol/L ([4]; HIV-1 in TZM-GFP cells): inhibited HIV-1 weakly; Inhibition at 20 μmol/L ([4]; 20 μmol/L compound, HIV-1 in TZM-GFP cells): almost completely |
| CN(C(=O)[C@H](Cc1ccccc1)NC(=O)CC1NC(=O)NC1=O)c1cccc(F)c1 (stereo partly drawn) [Compound 7, (2S)-2-(2-(2,5-Dioxoimidazolidin-4-yl)acetamido)-N-(3-fluorophenyl)-N-methyl-3-phenylpropanamide] | > 50 µM |  |  |  |
| CN(C(=O)[C@H](Cc1ccccc1)NC(=O)CNC(=O)c1ccccc1)c1cccc(C(F)(F)F)c1 [Compound 25, (S)-N-(2-((1-(Methyl(3-(trifluoromethyl)phenyl)amino)-1-oxo-3-phenylpropan-2-yl)amino)-2-oxoethyl)benzamide] | > 50 µM | 19% | 89% |  |
| CN(C(=O)[C@H](Cc1ccccc1)NC(=O)CNC(=O)c1ccccc1)c1cccc(F)c1 [Compound 23, (S)-N-(2-((1-((3-Fluorophenyl)(methyl)amino)-1-oxo-3-phenylpropan-2-yl)amino)-2-oxoethyl)benzamide] | > 50 µM | 3% | 94% | half-life at 1 μmol/L [1]: 12 min; half-life at 1 μmol/L [3]: 3.6 min |
| Cc1cn(CC(=O)N[C@@H](Cc2ccccc2)C(=O)N(C)c2cccc(F)c2)c(=O)[nH]c1=O [Compound 13, (S)-N-(3-Fluorophenyl)-N-methyl-2-(2-(5-methyl-2,4-dioxo-3,4-dihydropyrimidin-1(2H)-yl)acetamido)-3-phenylpropanamide] | > 50 µM | 0% | 74% |  |
| Cc1cn(CC(=O)N[C@@H](Cc2ccccc2)C(=O)N(C)c2ccc(Cl)cc2)c(=O)[nH]c1=O [Compound 10, (S)-N-(4-Chlorophenyl)-N-methyl-2-(2-(5-methyl-2,4-dioxo-3,4-dihydropyrimidin-1(2H)-yl)acetamido)-3-phenylpropanamide] | > 50 µM |  |  | half-life at 1 μmol/L [1]: 12 min; Inhibition at 2 μmol/L ([4]; HIV-1 in TZM-GFP cells): exhibited inhibition; half-life at 1 μmol/L [3]: 4.6 min |
| Cc1cn(CC(=O)N[C@@H](C(=O)N(C)c2ccccc2)c2ccccc2)c(=O)[nH]c1=O [Compound 16, (R)-N-Methyl-2-(2-(5-methyl-2,4-dioxo-3,4-dihydropyrimidin-1(2H)-yl)acetamido)-N,2-diphenylacetamide] | > 50 µM |  |  | antiviral activity against HIV-1 (in words) ([4]; HIV-1 in TZM-GFP cells): did not inhibit HIV-1 |
| Cc1cn(CC(=O)N[C@@H](Cc2ccccc2)C(=O)N(C)c2cccc(Cl)c2)c(=O)[nH]c1=O [Compound 11, (S)-N-(3-Chlorophenyl)-N-methyl-2-(2-(5-methyl-2,4-dioxo-3,4-dihydropyrimidin-1(2H)-yl)acetamido)-3-phenylpropanamide] | > 50 µM | 37% | 95% | Inhibition at 2 μmol/L ([4]; HIV-1 in TZM-GFP cells): exhibited inhibition |
| Cc1cn(CC(=O)N[C@@H](Cc2ccccc2)C(=O)N(C)c2cccc(C(F)(F)F)c2)c(=O)[nH]c1=O [Compound 15, (S)-N-Methyl-2-(2-(5-methyl-2,4-dioxo-3,4-dihydropyrimidin-1(2H)-yl)acetamido)-3-phenyl-N-(3-(trifluoromethyl)phenyl)propanamide] | > 50 µM | 28% | 95% | Inhibition at 2 μmol/L ([4]; HIV-1 in TZM-GFP cells): exhibited inhibition |
| CN(C(=O)[C@H](Cc1ccccc1)NC(=O)CNC(=O)c1ccccc1)c1cccc(Br)c1 [Compound 24, (S)-N-(2-((1-((3-Bromophenyl)(methyl)amino)-1-oxo-3-phenylpropan-2-yl)amino)-2-oxoethyl)benzamide] | > 50 µM | 38% | 97% |  |
| Cc1ccc(N(C)C(=O)[C@H](Cc2ccccc2)NC(=O)CC2NC(=O)NC2=O)cc1 (stereo partly drawn) [Compound 3, (2S)-2-(2-(2,5-Dioxoimidazolidin-4-yl)acetamido)-N-methyl-3-phenyl-N-(p-tolyl)propanamide] | > 50 µM | 2% | 62% |  |
| CN(C(=O)[C@H](Cc1ccccc1)NC(=O)CC1NC(=O)NC1=O)c1cccc(Cl)c1 (stereo partly drawn) [Compound 5, (2S)-N-(3-Chlorophenyl)-2-(2-(2,5-dioxoimidazolidin-4-yl)acetamido)-N-methyl-3-phenylpropanamide] | > 50 µM |  |  |  |
| O=C(CNC(=O)c1ccccc1)N[C@@H](Cc1ccccc1)C(=O)N1CCC[C@H]1C(=O)Nc1ccccc1 [Compound 27, (S)-1-(Benzoylglycyl-L-phenylalanyl)-N-phenylpyrrolidine-2-carboxamide] (Bz-Gly-Phe-Pro-NHPh) | > 50 µM |  |  |  |
| CN(C(=O)[C@H](Cc1ccccc1)NC(=O)CC1NC(=O)NC1=O)c1ccc(F)cc1 (stereo partly drawn) [Compound 6, (2S)-2-(2-(2,5-Dioxoimidazolidin-4-yl)acetamido)-N-(4-fluorophenyl)-N-methyl-3-phenylpropanamide] | > 50 µM |  |  |  |
| CN(C(=O)[C@H](Cc1ccccc1)NC(=O)CNC(=O)c1ccccc1)c1cccc(Cl)c1 [Compound 21, (S)-N-(2-((1-((3-Chlorophenyl)(methyl)amino)-1-oxo-3-phenylpropan-2-yl)amino)-2-oxoethyl)benzamide] | > 50 µM | 40% | 95% |  |
| Cc1cn(CC(=O)N[C@@H](Cc2ccccc2)C(=O)N(C)c2ccc(F)cc2)c(=O)[nH]c1=O [Compound 12, (S)-N-(4-Fluorophenyl)-N-methyl-2-(2-(5-methyl-2,4-dioxo-3,4-dihydropyrimidin-1(2H)-yl)acetamido)-3-phenylpropanamide] | > 50 µM | 6% | 94% |  |
| CN(C(=O)[C@H](Cc1ccccc1)NC(=O)CNC(=O)c1ccccc1)c1ccc(F)cc1 [Compound 22, (S)-N-(2-((1-((4-Fluorophenyl)(methyl)amino)-1-oxo-3-phenylpropan-2-yl)amino)-2-oxoethyl)benzamide] | > 50 µM | 12% | 97% |  |
| CN(C(=O)[C@H](Cc1ccccc1)NC(=O)CC1NC(=O)NC1=O)c1ccccc1 (stereo partly drawn) [Compound 2, (2S)-2-(2-(2,5-Dioxoimidazolidin-4-yl)acetamido)-N-methyl-N,3-diphenylpropanamide] | > 50 µM |  |  | antiviral activity against HIV-1 (in words) ([4]; HIV-1 in TZM-GFP cells): completely inactive |
| Cc1ccc(N(C)C(=O)[C@H](Cc2ccccc2)NC(=O)CNC(=O)c2ccccc2)cc1 [Compound 19, (S)-N-(2-((1-(Methyl(p-tolyl)amino)-1-oxo-3-phenylpropan-2-yl)amino)-2-oxoethyl)benzamide] | > 50 µM |  |  | half-life at 1 μmol/L [1]: 22 min; half-life at 1 μmol/L [3]: 5 min |
| CN(C(=O)[C@H](Cc1ccccc1)NC(=O)CNC(=O)c1ccccc1)c1ccc(Cl)cc1 [Compound 20, (S)-N-(2-((1-((4-Chlorophenyl)(methyl)amino)-1-oxo-3-phenylpropan-2-yl)amino)-2-oxoethyl)benzamide] | > 50 µM |  |  | half-life at 1 μmol/L [1]: 36 min; fold increase of half-life over PF74 in HLMs ([1]; relative to PF74): 51 fold; half-life at 1 μmol/L [3]: 13 min; fold increase of half-life over PF74 in MLMs ([3]; relative to PF74): 22 fold |
| Cc1ccc(N(C)C(=O)[C@H](Cc2ccccc2)NC(=O)Cn2cc(C)c(=O)[nH]c2=O)cc1 [Compound 9, (S)-N-Methyl-2-(2-(5-methyl-2,4-dioxo-3,4-dihydropyrimidin-1(2H)-yl)acetamido)-3-phenyl-N-(p-tolyl)propanamide] | > 50 µM | 7% | 85% |  |
